Source: ChEMBL document CHEMBL1154191, “Evaluation of spirocyclic 3-(3-fluoropropyl)-2-benzofurans as sigma1 receptor ligands for neuroimaging with positron emission tomography” (J Med Chem, 2009)

Assays:
Stomach [1] = experiment: Biodistribution in CD1 mouse stomach assessed per gram of wet tissue at 400 to 600 kBq, iv after 60 mins post-injection by gamma counting; format: ADME, organism-based; conditions: in vivo, 1 h
Procedure, shortened: (§1)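 Female CD-1 mice (~8-12 weeks, 20-28 g), habituated ≥48 h and fasted 24 h with water available. The [18F] tracer (>150 GBq/μmol at end of synthesis) was given in 200 μL saline into the tail vein of conscious animals. At each time point, n=4-5, mice were anaesthetised, blood and urine sampled, then killed by cervical dislocation. Organs were weighed and γ-counted, and values calculated as % ID/g wet tissue.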

Intestine [2] = experiment: Biodistribution in CD1 mouse intestine assessed per gram of wet tissue at 400 to 600 kBq, iv after 60 mins post-injection by gamma counting; format: ADME, organism-based; conditions: in vivo, 1 h
Procedure, shortened: (§2)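 Female CD-1 mice (~8-12 weeks, 20-28 g) were fasted 24 h with free water. Conscious mice got 400-600 kBq [¹⁸F] tracer in saline by tail vein. At 5, 30, 60 or 120 min (n=4-5 per time) they were anesthetized, blood and urine sampled, then killed by cervical dislocation. Organs were weighed and γ-counted, giving % ID/g wet tissue.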

Kidney = experiment: Biodistribution in CD1 mouse kidney assessed per gram of wet tissue at 400 to 600 kBq, iv after 60 mins post-injection by gamma counting; format: ADME, organism-based; conditions: in vivo, 1 h; procedure, shortened: as §2
Muscle tissue [3] = experiment: Biodistribution in CD1 mouse muscle assessed per gram of wet tissue at 400 to 600 kBq, iv after 60 mins post-injection by gamma counting; format: ADME, organism-based; conditions: in vivo, 1 h; procedure, shortened: as §1
Mus musculus [4] = experiment: Plasma concentration in CD1 mouse assessed per gram of wet tissue at 400 to 600 kBq, iv after 120 mins post-injection by gamma counting; format: ADME, organism-based; conditions: in vivo, 2 h
Procedure, shortened: (§3)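 Female CD-1 mice (~8-12 weeks, 20-28 g), fasted 24 h with free access to water. 400-600 kBq [18F] tracer in 200 μL saline given by tail vein to conscious mice. At 5, 30, 60 or 120 min pi (n=4-5 per time) mice anaesthetised, blood taken, then euthanised. Samples weighed, γ-counted, %ID/g wet tissue calculated.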

Brain [5] = experiment: Biodistribution in CD1 mouse brain assessed per gram of wet tissue at 400 to 600 kBq, iv after 120 mins post-injection by gamma counting; format: ADME, organism-based; conditions: in vivo, 2 h; procedure, shortened: as §2
[6] = Biodistribution in CD1 mouse urine assessed as per gram of wet bladder at 400 to 600 kBq, iv after 120 mins post-injection by gamma counting; format: ADME, organism-based; conditions: in vivo, 2 h; procedure, shortened: as §1
Muscle tissue [7] = experiment: Biodistribution in CD1 mouse muscle assessed per gram of wet tissue at 400 to 600 kBq, iv after 120 mins post-injection by gamma counting; format: ADME, organism-based; conditions: in vivo, 2 h; procedure, shortened: as §1
Blood = experiment: Biodistribution in CD1 mouse blood assessed per gram of wet tissue at 400 to 600 kBq, iv after 60 mins post-injection by gamma counting in presence of 1 mg/kg, ip sigma 1/sigma 2 receptor antagonist haloperidol treated before compound addition; format: organism-based; design: dose 1 mg/kg, route intravenous; conditions: in vivo, 1 h
Procedure, shortened: (§4)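 Blocking arm in fasted female CD-1 mice (n=5). […] Animals were killed at 60 min post-injection, and organs were weighed and γ-counted as % ID/g wet tissue. Percent change was taken against the 60 min control group, with two-tailed unpaired Student's t test.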

Mus musculus [8] = experiment: Plasma concentration in CD1 mouse assessed per gram of wet tissue at 400 to 600 kBq, iv after 60 mins post-injection by gamma counting in presence of 1 mg/kg, ip sigma 1/sigma 2 receptor antagonist haloperidol treated before compound addition; format: organism-based; design: route intravenous; conditions: in vivo, 1 h
Procedure, shortened: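 Female CD-1 mice, fasted 24 h. […] Blood sampled and mice killed at 60 min pi. Samples weighed, γ-counted, %ID/g calculated. Compared with controls by two-tailed independent Student's t test.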

Brain [9] = experiment: Biodistribution in CD1 mouse brain assessed per gram of wet tissue at 400 to 600 kBq, iv after 60 mins post-injection by gamma counting in presence of 1 mg/kg, ip sigma 1/sigma 2 receptor antagonist haloperidol treated before compound addition; format: organism-based; design: dose 1 mg/kg, route intravenous; conditions: in vivo, 1 h; procedure, shortened: as §4
Heart = experiment: Biodistribution in CD1 mouse heart assessed per gram of wet tissue at 400 to 600 kBq, iv after 60 mins post-injection by gamma counting in presence of 1 mg/kg, ip sigma 1/sigma 2 receptor antagonist haloperidol treated before compound addition; format: organism-based; design: dose 1 mg/kg, route intravenous; conditions: in vivo, 1 h; procedure, shortened: as §4
Liver = experiment: Biodistribution in CD1 mouse liver assessed increase in drug uptake at 400 to 600 kBq, iv after 60 mins post-injection by gamma counting in presence of 1 mg/kg, ip sigma 1/sigma 2 receptor antagonist haloperidol treated before compound addition; format: organism-based; design: dose 1 mg/kg, route intravenous; conditions: in vivo, 1 h; procedure, shortened: as §4
Muscle tissue [10] = experiment: Biodistribution in CD1 mouse muscle assessed per gram of wet tissue at 400 to 600 kBq, iv after 60 mins post-injection by gamma counting in presence of 1 mg/kg, ip sigma 1/sigma 2 receptor antagonist haloperidol treated before compound addition; format: organism-based; design: route intravenous; conditions: in vivo, 1 h
Procedure, shortened: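 They were killed at 60 min pi, and organs were weighed and γ-counted as % ID/g wet tissue. Comparison with controls used Student's t test (independent, two-tailed).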

Femur [11] = experiment: Biodistribution in CD1 mouse femur assessed per gram of wet tissue per gram of wet tissue at 400 to 600 kBq, iv after 60 mins post-injection by gamma counting in presence of 1 mg/kg, ip sigma 1/sigma 2 receptor antagonist haloperidol treated before compound addition; format: organism-based; design: dose 1 mg/kg, route intravenous; conditions: in vivo, 1 h; procedure, shortened: as §4
Spleen = experiment: Drug uptake in CD1 mouse spleen at 400 to 600 kBq, iv after 120 mins post-injection by gamma counting relative to initial uptake; format: ADME, organism-based; conditions: in vivo, 2 h
Procedure, shortened: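 Organ % ID/g was measured by γ-counting after tail-vein injection of 400-600 kBq [18F] tracer in saline to fasted female CD-1 mice (n=4-5 per time). The 120 min pi value is expressed relative to the initial (5 min pi) uptake.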

[12] = Ratio of drug level in cerebellum to plasma in CD1 mouse at 400 to 600 kBq, iv after 60 mins post-injection in presence of 1 mg/kg, ip sigma 1/sigma 2 receptor antagonist haloperidol treated before compound addition; format: organism-based; design: route intravenous
Procedure, shortened: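 Killed 60 min pi; blood and cerebellum weighed, γ-counted as % ID/g wet tissue, ratio derived; Student's two-tailed t test versus untreated controls.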

[13] = Chemical stability assessed as occurrence of defluorination by radio-TLC and analytical radio-HPLC; format: physicochemical
Mus musculus [14] = experiment: Plasma concentration in CD1 mouse assessed per gram of wet tissue at 400 to 600 kBq, iv after 5 mins post-injection by gamma counting; format: ADME, organism-based; conditions: in vivo; procedure, shortened: as §3
Stomach [15] = experiment: Biodistribution in CD1 mouse stomach assessed per gram of wet tissue at 400 to 600 kBq, iv after 5 mins post-injection by gamma counting; format: ADME, organism-based; conditions: in vivo; procedure, shortened: as §1
Intestine [16] = experiment: Biodistribution in CD1 mouse intestine assessed per gram of wet tissue at 400 to 600 kBq, iv after 5 mins post-injection by gamma counting; format: ADME, organism-based; conditions: in vivo; procedure, shortened: as §2
[17] = Biodistribution in CD1 mouse thymus assessed per gram of wet tissue at 400 to 600 kBq, iv after 5 mins post-injection by gamma counting; format: ADME, organism-based; conditions: in vivo; procedure, shortened: as §1
[18] = Biodistribution in CD1 mouse adrenal gland assessed per gram of wet tissue at 400 to 600 kBq, iv after 5 mins post-injection by gamma counting; format: ADME, organism-based; conditions: in vivo; procedure, shortened: as §2
[19] = Biodistribution in CD1 mouse adrenal gland assessed per gram of wet tissue at 400 to 600 kBq, iv after 30 mins post-injection by gamma counting; format: ADME, organism-based; conditions: in vivo, 0.5 h; procedure, shortened: as §2
Femur [20] = experiment: Biodistribution in CD1 mouse femur assessed per gram of wet tissue at 400 to 600 kBq, iv after 30 mins post-injection by gamma counting; format: ADME, organism-based; conditions: in vivo, 0.5 h; procedure, shortened: as §2

Q: With `[18F]CCCC1OC2(CCN(Cc3ccccc3)CC2)c2ccccc21` (stereo not given) as the compound, how does the Drug uptake (Stomach [1]) read?
A: The Drug uptake was 3.17 %ID.

Q: What about the Drug uptake (Intestine [2]) of the same compound?
A: Its Drug uptake is 6.59 %ID.

Q: And the Drug uptake (Kidney)?
A: Its Drug uptake is 5.14 %ID.

Q: What about the Drug uptake (Muscle tissue [3]) of the same compound?
A: Its Drug uptake is 0.97 %ID.

Q: And the Drug uptake (Mus musculus [4])?
A: Its Drug uptake is 0.44 %ID.

Q: And the Drug uptake (Brain [5])?
A: Its Drug uptake is 2.14 %ID.

Q: And the Drug uptake [6]?
A: Its Drug uptake is 49.2 %ID.

Q: What about the Drug uptake (Muscle tissue [7]) of the same compound?
A: The Drug uptake was 0.97 %ID.

Q: And the Drug uptake (Blood)?
A: Its Drug uptake is 0.56 %ID.

Q: What about the Drug uptake (Mus musculus [8]) of the same compound?
A: Its Drug uptake is 0.63 %ID.

Q: And the Drug uptake (Brain [9])?
A: The Drug uptake was 0.54 %ID.

Q: What about the Drug uptake (Heart) of the same compound?
A: Its Drug uptake is 1.09 %ID.

Q: And the Drug uptake (Liver)?
A: Its Drug uptake is 3.89 %ID.

Q: And the Drug uptake (Muscle tissue [10])?
A: Its Drug uptake is 0.9 %ID.

Q: What about the Drug uptake (Femur [11]) of the same compound?
A: Its Drug uptake is 4.27 %ID.

Q: What about the Drug uptake (Spleen) of the same compound?
A: The Drug uptake was greater than 70%.

Q: And the Kp at 1 h [12]?
A: Its Kp at 1 h is 1.

Q: What about the Stability [13] of the same compound?
A: Its Stability is “Stable”.

Q: And the Drug uptake (Mus musculus [14])?
A: The Drug uptake was 1.85 %ID.

Q: And the Drug uptake (Stomach [15])?
A: Its Drug uptake is 3.39 %ID.

Q: What about the Drug uptake (Intestine [16]) of the same compound?
A: Its Drug uptake is 4.35 %ID.

Q: And the Drug uptake [17]?
A: The Drug uptake was 3.98 %ID.

Q: And the Drug uptake [18]?
A: The Drug uptake was 10.6 %ID.

Q: And the Drug uptake [19]?
A: The Drug uptake was 7.63 %ID.

Q: And the Drug uptake (Femur [20])?
A: The Drug uptake was 3.79 %ID.
